Assay [1] has as its system L1210. Put plainly: Tested for post inoculation lifespan in L1210-inoculated mice at dose 288 mg/kg administered intraperitoneally. The format is functional, Mus musculus. The following applies: route intraperitoneal. A digest of the protocol: (§1)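 Female BDF1 mice (~18 g) were inoculated ip on day 0 with 1 × 10⁶ L1210 cells and treated once ip 24 h later with drug in water (0.01 mL/g); saline controls. Groups had six mice. %T/C = mean life span treated / mean life span control × 100, with T/C ≥ 125 taken as significant. Deaths were assigned to leukemia or drug toxicity by timing and necropsy.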

The subject of assay [2] is L1210. As to the kind of experiment: Tested for percent of L1210 cells killed by dose 288 mg/kg administered intraperitoneally. The class given is functional, Mus musculus. The following applies: route intraperitoneal. A digest of the protocol:
(§2)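 Female BDF1 mice (~18 g) were inoculated ip on day 0 with 1 × 10⁶ murine L1210 leukemia cells. They got a single ip bolus 24 h later of drug freshly dissolved in water, at 0.01 mL/g body weight. Controls received saline. The percentage of cells killed was estimated from residual leukemia body burden, using inoculum-response data relating inoculum size to postinoculation life span.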

Assay [3] relates to L1210. As to the kind of experiment: Tested for post inoculation lifespan in L1210-inoculated mice at dose 173 mg/kg administered intraperitoneally. The following applies: route intraperitoneal. The format is functional, Mus musculus. A digest of the protocol:
as §1

In assay [4] the test system is L1210. Put plainly: Tested for percent of L1210 cells killed by dose 173 mg/kg administered intraperitoneally. The format is functional, Mus musculus. To be noted: route intraperitoneal. The method in brief: as §2
The test system of assay [5] is L1210. Put plainly: Tested for percent of L1210 cells killed by dose 62 mg/kg administered intraperitoneally. The format is functional, Mus musculus. To be noted: route intraperitoneal. A digest of the protocol: as §2
The test system of assay [6] is L1210. As to the kind of experiment: Tested for post inoculation lifespan in L1210-inoculated mice at dose 62 mg/kg administered intraperitoneally. The format is functional, Mus musculus. To be noted: route intraperitoneal. A digest of the protocol:
as §1

Assay [7] concerns L1210. Put plainly: Tested for post inoculation lifespan in L1210-inoculated mice at dose 104 mg/kg administered intraperitoneally. The following applies: route intraperitoneal. The class given is functional, Mus musculus. A digest of the protocol: as §1
In assay [8] the test system is L1210. Put plainly: Tested for percent of L1210 cells killed by dose 104 mg/kg administered intraperitoneally. The following applies: route intraperitoneal. The class given is functional, Mus musculus. The method in brief:
as §2

The test system of assay [9] is L1210. Put plainly: Tested for percent of L1210 cells killed by dose 480 mg/kg administered intraperitoneally. To be noted: route intraperitoneal. The class given is functional, Mus musculus. The method in brief:
as §2

Assay [10] deals with L1210. Put plainly: Tested for post inoculation lifespan in L1210-inoculated mice at dose 480 mg/kg administered intraperitoneally. The format is functional, Mus musculus. The following applies: route intraperitoneal. The method in brief: as §1
Assay [11] has as its system L1210. Put plainly: Tested for percent of L1210 cells killed by dose 173 mg/kg administered intraperitoneally. To be noted: Mus musculus, route intraperitoneal.
Assay [12] relates to L1210. As to the kind of experiment: Tested for percent of L1210 cells killed by dose 800 mg/kg administered intraperitoneally. The format is functional, Mus musculus. The following applies: route intraperitoneal. The method in brief: as §2
The test system of assay [13] is L1210. As to the kind of experiment: Tested for post inoculation lifespan in L1210-inoculated mice at dose 800 mg/kg administered intraperitoneally. The following applies: route intraperitoneal. The class given is functional, Mus musculus. A digest of the protocol: as §1
The test system of assay [14] is L1210. As to the kind of experiment: Tested for percent of L1210 cells killed by dose 37 mg/kg administered intraperitoneally. The class given is functional, Mus musculus. The following applies: route intraperitoneal. The method in brief:
as §2

The subject of assay [15] is L1210. As to the kind of experiment: Tested for post inoculation lifespan in L1210-inoculated mice at dose 37 mg/kg administered intraperitoneally. The class given is functional, Mus musculus. To be noted: route intraperitoneal. A digest of the protocol: as §1

For `NS(=O)(=O)c1ncnc2c1ccn2[C@H]1C[C@H](O)[C@@H](CO)O1`, the T/C (usually the result in the treated group divided by that in the control group, in per cent) with L1210 [1] is recorded as 113%. In the assay with L1210 [2], this compound displayed a Cells killed of 67.94%.

In the assay with L1210 [3], `Nc1nc([S+](N)[O-])c2ccn([C@@H]3C[C@@H](O)[C@H](CO)O3)c2n1` (stereo partly drawn) came in with a T/C of 100%. The compound further registered a Cells killed in the assay on L1210 [4] of 0%.

For `OC[C@H]1O[C@@H](n2ccc3c(S)ncnc32)C[C@@H]1O`, in the assay on L1210 [5], the Cells killed is reported as 0%. The compound also gave a T/C with L1210 [6] of 96%.

Consider `NSc1ncnc2c1ccn2[C@H]1C[C@H](O)[C@@H](CO)O1`, for which the T/C in the assay with L1210 [7] is reported as 101%. This compound also registered a Cells killed in the assay with L1210 [8] of 2%.

On to `N[S+]([O-])c1ncnc2c1ccn2[C@@H]1C[C@@H](O)[C@H](CO)O1` (stereo partly drawn), for which, in the assay on L1210 [9], the Cells killed amounted to 60.59%. In the assay on L1210 [10], this compound came in with a T/C of 112%.

`NSc1nc(N)nc2c1ccn2[C@H]1C[C@H](O)[C@@H](CO)O1`: in the assay with L1210 [3], the T/C worked out at 112%. Also, the Cells killed in the assay with L1210 [11] is 46.64%.

`Nc1nc(S)c2ccn([C@H]3C[C@H](O)[C@@H](CO)O3)c2n1` yielded a T/C in the assay on L1210 [7] of 105%. For the same compound, the Cells killed in the assay on L1210 [8] was 35.63%.

`Nc1cc2c(ncn2C2O[C@H](CO)[C@@H](O)[C@H]2O)c(S)n1` (stereo partly drawn) came in with a T/C in the assay on L1210 [7] of 93%. The Cells killed in the assay on L1210 [8] was 0%.

With `Nc1nc([S+](N)[O-])c2ccn(C3O[C@H](CO)[C@@H](O)[C@H]3O)c2n1` (stereo partly drawn), in the assay with L1210 [1], the T/C amounted to 115%. For the same compound, in the assay with L1210 [2], the Cells killed is listed as 76.93%.

`Nc1cc2c(ncn2C2O[C@H](CO)[C@@H](O)[C@H]2O)c([S+](N)[O-])n1` (stereo partly drawn) came in with a Cells killed in the assay on L1210 [12] of 16.32%. In addition, the T/C in the assay on L1210 [13] is on record as 102%.

The compound `NSc1nc(N)cc2c1ncn2C1O[C@H](CO)[C@@H](O)[C@H]1O` (stereo partly drawn) yielded a Cells killed with L1210 [5] of 21.86%. The T/C with L1210 [6] stood at 103%.

As to `Nc1nc(S(N)(=O)=O)c2ccn(C3O[C@H](CO)[C@@H](O)[C@H]3O)c2n1` (stereo partly drawn), the Cells killed in the assay on L1210 [9] was 0%. The T/C with L1210 [10] is 100%.

In turn, `Nc1nc(S)c2ccn(C3O[C@H](CO)[C@@H](O)[C@H]3O)c2n1` (stereo partly drawn) returned a Cells killed in the assay with L1210 [14] of 0%. In the assay with L1210 [15], this compound had a T/C of 90%.

As to `NSc1nc(N)nc2c1ccn2C1O[C@H](CO)[C@@H](O)[C@H]1O` (stereo partly drawn), the T/C in the assay on L1210 [7] turned out to be 111%. In the assay on L1210 [8], this compound had a Cells killed of 66.6%.

The values above are taken from ChEMBL document CHEMBL1124746, “Synthesis and antitumor evaluation in mice of certain 7-deazapurine (pyrrolo[2,3-d]pyrimidine) and 3-deazapurine (imidazo[4,5-c]pyridine) nucleosides structurally related to sulfenosine, sulfinosine, and sulfonosine” (1990).
